Laboratory results as given in ChEMBL document CHEMBL4406880, “Design, synthesis, and bioactivity of dihydropyrimidine derivatives as kinesin spindle protein inhibitors” (Bioorg Med Chem, 2019).

Columns and labels:
Type in all cases: functional
[1] = test system: NCI-H226; test: Growth inhibition of human NCI-H226 cells incubated for 48 hrs by sulforhodamine B assay; settings: NCI-H226, 48 h
In short: (§1)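 NCI-60 five-dose SRB assay in RPMI 1640 with 5% FBS, 37 °C, 5% CO2. Compound given at five tenfold dilutions, 0.01–100 µM, for 48 h. Adherent cells fixed with TCA, suspension cells with 16% final TCA. Bound SRB read at 515 nm and growth calculated against time-zero and untreated controls. GI50 taken from dose–response curves as the concentration giving a 50% decrease in net cell growth.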

[2] = test system: HT-29; test: Growth inhibition of human HT-29 cells incubated for 48 hrs by sulforhodamine B assay; settings: HT-29, 48 h; in short: as §1
[3] = test system: SF-268; test: Growth inhibition of human SF268 cells incubated for 48 hrs by sulforhodamine B assay; settings: SF-268, 48 h
In short: (§2)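 NCI-60 five-dose SRB assay. Cells were exposed for 48 h to tenfold dilutions of 0.01, 0.1, 1, 10 and 100 µM, in RPMI 1640 with 5% FBS. Plates fixed with TCA at the time of drug addition served as the time-zero reference. GI50 is the concentration giving a 50% reduction in net growth. TGI is total growth inhibition. LC50 is a net 50% loss of the initial cells.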

[4] = test system: SF-539; test: Growth inhibition of human SF539 cells incubated for 48 hrs by sulforhodamine B assay; settings: SF-539, 48 h; in short: as §2
[5] = test system: Hs-578T; test: Growth inhibition of human Hs 578T cells incubated for 48 hrs by sulforhodamine B assay; in short: as §1
[6] = test system: Malme-3M; test: Growth inhibition of human MALME-3M cells assessed as cell viability at 100 uM incubated for 48 hrs by sulforhodamine B assay; settings: read-out: Activity
[7] = test system: K562; test: Growth inhibition of human K562 cells assessed as cell viability at 100 uM incubated for 48 hrs by sulforhodamine B assay; settings: K562, 48 h, read-out: Activity
[8] = test system: MDA-MB-468; test: Growth inhibition of human MDA-MB-468 cells assessed as cell viability at 1 uM incubated for 48 hrs by sulforhodamine B assay; settings: MDA-MB-468, 48 h, read-out: Activity
[9] = test system: TK-10; test: Growth inhibition of human TK10 cells assessed as cell viability at 1 uM incubated for 48 hrs by sulforhodamine B assay; settings: TK-10, 48 h, read-out: Activity
[10] = test system: A549; test: Growth inhibition of human A549/ATCC cells assessed as cell viability at 1 uM incubated for 48 hrs by sulforhodamine B assay; settings: A549, 48 h, read-out: Activity
In short: (§3)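 NCI-60 five-dose mode: five tenfold dilutions (0.01, 0.1, 1, 10, 100 µM) are applied for 48 h to cells in RPMI 1640 with 5% FBS at 37 °C. Endpoint is TCA fixation with sulforhodamine B read at 515 nm. % growth comes from the 0 h and control absorbances. GI50 is the concentration giving a 50% reduction in net cell growth.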

[11] = test system: Hs-578T; test: Growth inhibition of human Hs 578T cells assessed as cell viability at 0.1 uM incubated for 48 hrs by sulforhodamine B assay; settings: read-out: Activity
[12] = test system: SN12C; test: Growth inhibition of human SN12C cells assessed as cell viability at 0.1 uM incubated for 48 hrs by sulforhodamine B assay; settings: read-out: Activity
[13] = test system: CAKI-1; test: Growth inhibition of human Caki1 cells assessed as cell viability at 0.1 uM incubated for 48 hrs by sulforhodamine B assay; settings: CAKI-1, 48 h, read-out: Activity
[14] = test system: EKVX; test: Growth inhibition of human EKVX cells assessed as cell viability at 0.1 uM incubated for 48 hrs by sulforhodamine B assay; settings: read-out: Activity
[15] = test system: A549; test: Growth inhibition of human A549/ATCC cells assessed as cell viability at 0.1 uM incubated for 48 hrs by sulforhodamine B assay; settings: A549, 48 h, read-out: Activity; in short: as §3
[16] = test system: UO-31; test: Growth inhibition of human UO31 cells assessed as cell viability at 0.001 uM incubated for 48 hrs by sulforhodamine B assay relative to control; settings: UO-31, 48 h, read-out: Activity
[17] = test system: OVCAR-5; test: Growth inhibition of human OVCAR5 cells assessed as cell viability at 0.001 uM incubated for 48 hrs by sulforhodamine B assay relative to control; settings: OVCAR-5, 48 h, read-out: Activity
[18] = test system: COLO 205; test: Growth inhibition of human COLO205 cells assessed as cell viability at 0.001 uM incubated for 48 hrs by sulforhodamine B assay relative to control; settings: COLO 205, 48 h, read-out: Activity
[19] = test system: NCI-H460; test: Growth inhibition of human NCI-H460 cells assessed as cell viability at 0.001 uM incubated for 48 hrs by sulforhodamine B assay relative to control; settings: NCI-H460, 48 h, read-out: Activity
[20] = test system: CCRF-CEM; test: Growth inhibition of human CCRF-CEM cells assessed as cell viability at 0.001 uM incubated for 48 hrs by sulforhodamine B assay relative to control; settings: read-out: Activity
[21] = test system: SK-OV-3; test: Growth inhibition of human SKOV3 cells assessed as cell viability at 100 uM incubated for 48 hrs by sulforhodamine B assay; settings: SK-OV-3, 48 h, read-out: Activity
[22] = test system: TK-10; test: Growth inhibition of human TK10 cells assessed as cell viability at 100 uM incubated for 48 hrs by sulforhodamine B assay; settings: TK-10, 48 h, read-out: Activity
[23] = test system: Hs-578T; test: Growth inhibition of human Hs 578T cells assessed as cell viability at 100 uM incubated for 48 hrs by sulforhodamine B assay; settings: read-out: Activity
[24] = test system: T47D; test: Growth inhibition of human T47D cells assessed as cell viability at 100 uM incubated for 48 hrs by sulforhodamine B assay; settings: read-out: Activity

In the case of `CC1=C(C(=O)OCc2ccccc2)C(c2ccc3c(c2)OCO3)n2c(nc3ccccc32)N1` (racemic), the GI50 ([1]; read-out: GI50) is reported as greater than 100 µM, the LC50 (concentration killing 50% of starting cells) ([1]; read-out: LC50) is reported as greater than 100 µM and the TGI ([1]; read-out: TGI) is reported as greater than 100 µM. For the same compound, the GI50 ([1]; read-out: pGI50 (converted)) was greater than 100 µM, the LC50 (concentration killing 50% of starting cells) ([1]; read-out: pLC50 (converted)) was greater than 100 µM and the TGI ([1]; read-out: pTGI) was greater than 100 µM. For the same compound, the GI50 ([2]; read-out: GI50) was 0.34 µM, the LC50 (50% net cell kill) ([2]; read-out: LC50) was greater than 100 µM and the TGI ([2]; read-out: TGI) was greater than 100 µM. The GI50 ([2]; read-out: pGI50 (converted)) was 0.347 µM, the LC50 (50% net cell kill) ([2]; read-out: pLC50 (converted)) was greater than 100 µM and the TGI ([2]; read-out: pTGI) was greater than 100 µM. For the same compound, the GI50 ([3]; read-out: GI50) was 0.51 µM, the LC50 ([3]; read-out: LC50) was greater than 100 µM and the TGI ([3]; read-out: TGI) was greater than 100 µM. For the same compound, the GI50 ([3]; read-out: pGI50 (converted)) was 0.513 µM, the LC50 ([3]; read-out: pLC50 (converted)) was greater than 100 µM and the TGI ([3]; read-out: pTGI) was greater than 100 µM. For the same compound, the GI50 ([4]; read-out: GI50) was 0.34 µM, the LC50 ([4]; read-out: LC50) was greater than 100 µM and the TGI ([4]; read-out: TGI) was greater than 100 µM. The GI50 ([4]; read-out: pGI50 (converted)) was 0.339 µM, the LC50 ([4]; read-out: pLC50 (converted)) was greater than 100 µM and the TGI ([4]; read-out: pTGI) was greater than 100 µM. For the same compound, the GI50 ([5]; read-out: GI50) was 0.28 µM, the CC50 ([5]; read-out: LC50 (the source's name)) was greater than 100 µM and the TGI ([5]; read-out: TGI) was 23.8 µM. It also gave a GI50 ([5]; read-out: pGI50 (converted)) of 0.282 µM, a CC50 ([5]; read-out: pLC50 (the source's name) (converted)) greater than 100 µM and a TGI ([5]; read-out: pTGI (converted)) of 24 µM. The viability at 100 µM [6] was 20%, the viability at 100 µM [7] was 26% and the viability at 1 µM [8] was -9%. For the same compound, the viability at 1 µM [9] was 71%, the viability at 1 µM [10] was 40% and the viability at 0.1 µM [11] was 88%. For the same compound, the viability at 0.1 µM [12] was 95%, the viability at 0.1 µM [13] was 74% and the viability at 0.1 µM [14] was 95%. The viability at 0.1 µM [15] was 99%, the viability at 0.001 µM [16] was 86% and the viability at 0.001 µM [17] was 93%. It also gave a viability at 0.001 µM [18] of 95%, a viability at 0.001 µM [19] of 98% and a viability at 0.001 µM [20] of 101%. The viability at 100 µM [21] was 42%, the viability at 100 µM [22] was 68% and the viability at 100 µM [23] was -24%. For the same compound, the viability at 100 µM [24] was 34%.
